Experimental findings from PMC10993231 (RSC Advances, 2024) are described below.

The data set is described as follows: Stability of radiolabeled peptide in human plasma. The note with it: 37 °C, TLC read-out. The data set is classed as in vitro ADME. Put shortly:
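The peptide was dissolved in DMSO and diluted with water, then iodinated with 131I (3 mCi) and chloramine-T in 0.05 mol L−1 PBS, pH 7.4. The mixture was vortexed 2 min at room temperature and the reaction stopped with sodium metabisulfite. The 131I-peptide was incubated with human plasma at 37 °C for up to 72 h to gauge proteolytic degradation.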

Turning to ^131I-cWIWLYA (head to tail), the “Radioactivity remaining after incubation in human plasma” value reads like this: (5 h incubation) more than 90%; (72 hours incubation) 57.5%.
